Reference: ChEMBL document CHEMBL1158505, “Phenolics from Glycyrrhiza glabra roots and their PPAR-gamma ligand-binding activity” (Bioorg Med Chem, 2010)
Active and inactive are the calls of the source. The rule behind the calls is not given here.

target: T1, Peroxisome proliferator-activated receptor gamma (Homo sapiens) (UniProt P37231); assay: Binding affinity to human recombinant […] expressed in african green monkey CV1 cells coexpressing GAL4-luc reporter by microplate scintillation counter; format: cell-based; details: CV-1
T1 sequence (whole entry): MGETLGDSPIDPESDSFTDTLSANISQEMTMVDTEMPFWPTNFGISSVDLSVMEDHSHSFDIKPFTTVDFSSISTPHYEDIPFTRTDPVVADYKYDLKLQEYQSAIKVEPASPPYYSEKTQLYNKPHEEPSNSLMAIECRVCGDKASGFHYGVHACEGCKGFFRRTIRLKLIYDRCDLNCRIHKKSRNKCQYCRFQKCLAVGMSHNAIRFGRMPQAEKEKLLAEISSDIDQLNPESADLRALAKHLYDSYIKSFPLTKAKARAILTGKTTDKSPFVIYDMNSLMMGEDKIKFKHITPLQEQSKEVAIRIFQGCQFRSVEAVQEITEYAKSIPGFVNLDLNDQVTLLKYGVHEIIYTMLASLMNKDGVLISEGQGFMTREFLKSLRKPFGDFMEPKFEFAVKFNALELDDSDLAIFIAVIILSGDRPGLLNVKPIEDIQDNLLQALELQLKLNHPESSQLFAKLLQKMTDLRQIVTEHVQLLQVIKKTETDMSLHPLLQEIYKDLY
Procedure, shortened: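 GAL4-PPAR-γ chimera reporter assay in CV-1 monkey kidney cells seeded at 6 × 10³ cells/well in DMEM with 10% FBS and ascorbic acid, 37 °C, 5% CO2, 24 h. Cells transfected with pM-hPPAR-γ and p4×UASg-tk-luc, then 24 h later given DMEM with 10% charcoal-treated FBS plus sample (2 or 10 μg/mL; final DMSO 0.1%) for 24 h. Luciferase luminescence expressed relative to DMSO control; n = 4.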

SMILES | Activity
CC1(C)C=Cc2c(ccc3c2OC[C@@H](c2cc(C=O)c(O)cc2O)C3)O1 | Active
CC1(C)C=Cc2c(ccc3c2OC[C@H]2c4ccc(O)cc4O[C@@H]32)O1 | Active
COc1ccc([C@@H]2COc3cc(O)ccc3C2)c(O)c1O | Active
COc1cc(O)ccc1/C=C/C(=O)c1ccc(O)cc1 | Active
CC(C)=CCc1c(O)ccc([C@@H]2COc3c(ccc(O)c3CC=C(C)C)C2)c1O | Active

The remaining lines, values ahead:

Activity | SMILES
Active | CC(C)=CCc1c(O)cc(O)c2c(=O)c(-c3ccc(O)c(O)c3)coc12
Active | CC1(C)C=Cc2c(ccc(-c3coc4cc(O)ccc4c3=O)c2O)O1
Active | CC(C)=CCc1cc([C@@H]2CC(=O)c3ccc4c(c3O2)C=CC(C)(C)O4)ccc1O
Active | CC(C)=CCc1cc2c(=O)cc(-c3ccc(O)cc3)oc2cc1O
Active | CC1(C)C=Cc2c(ccc3cc(-c4ccc(O)cc4O)c(=O)oc23)O1
Active | CC(C)=CCc1cc([C@@H]2CC(=O)c3ccc(O)c(CC=C(C)C)c3O2)ccc1O
Active | CC(C)=CCc1cc([C@H]2Oc3cc(O)ccc3C(=O)[C@@H]2O)ccc1O
